This note sets out measurements from ChEMBL document CHEMBL1140440, “Simple but highly effective three-dimensional chemical-feature-based pharmacophore model for diketo acid derivatives as hepatitis C virus RNA-dependent RNA polymerase inhibitors” (J Med Chem, 2005).

In general, IC50 refers to the concentration needed to halve the response being measured. Read a low IC50 as higher potency.

The assay concerns the target RNA-directed RNA polymerase (Hepacivirus hominis, UniProt O39930). The assay is described as follows: Inhibitory concentration against NS5B HCV polymerase using [alpha-32P]UTP as radioligand (30 degree C for 2 h, at pH 7.5 with Tris-HCl buffer). An outline of the steps: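 Recombinant HCV RdRp (1 nM) in 20 mM Tris-HCl pH 7.5, 5 mM MgCl2, 1 mM DTT, 1 mM EDTA, RNase inhibitor, 50 µg/mL actinomycin D, 10 µg/mL RNA template, 0.5 mM ATP/CTP/GTP, [α-32P]UTP, limiting nucleotide 10 µM. 30 °C, 2 h; proteinase K stop, extraction, urea-PAGE, phosphorimaging. IC50s rescaled by a reference inhibitor's measured/literature IC50 ratio.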

Sequence of RNA-directed RNA polymerase (O39930 whole entry): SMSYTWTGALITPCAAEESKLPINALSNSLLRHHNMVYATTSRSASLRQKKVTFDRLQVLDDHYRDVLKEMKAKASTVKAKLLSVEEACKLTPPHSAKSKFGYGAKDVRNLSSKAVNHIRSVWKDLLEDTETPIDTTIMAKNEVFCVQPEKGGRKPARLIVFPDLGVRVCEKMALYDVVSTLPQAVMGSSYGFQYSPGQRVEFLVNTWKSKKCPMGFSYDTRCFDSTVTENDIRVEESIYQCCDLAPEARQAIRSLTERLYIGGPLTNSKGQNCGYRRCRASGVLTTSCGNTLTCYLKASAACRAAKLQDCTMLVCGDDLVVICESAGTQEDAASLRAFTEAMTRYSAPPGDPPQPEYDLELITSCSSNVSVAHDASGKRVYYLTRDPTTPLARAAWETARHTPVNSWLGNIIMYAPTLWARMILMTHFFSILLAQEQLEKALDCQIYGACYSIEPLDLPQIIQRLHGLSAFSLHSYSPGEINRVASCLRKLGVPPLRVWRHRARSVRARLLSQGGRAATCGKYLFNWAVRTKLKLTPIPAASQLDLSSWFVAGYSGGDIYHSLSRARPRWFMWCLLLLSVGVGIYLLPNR

In the case of `O=C(O)C(=O)/C=C(\O)c1cccc(OCc2ccccc2)c1`, the IC50 was determined as 8 µM. Consider `O=C(O)C(=O)/C=C(\O)c1ccccc1`, for which the IC50 stood at 5.6 µM.

`O=C(O)C(=O)/C=C(\O)c1cccc(O)c1` had an IC50 of 1 µM. For `O=C(O)C(=O)/C=C(\O)c1cccc(OCc2cc(-c3ccccc3)on2)c1` the value was 6 µM; for `O=C(O)C(=O)/C=C(\O)c1cccc(NC(=O)C(=O)O)c1`, 19 µM; for `O=C(O)C(=O)/C=C(\O)c1ccc(Cc2ccc(F)cc2)s1`, 65 µM. For `O=C(O)C(=O)/C=C(\O)c1cccn1Cc1ccc2ccccc2c1` the value was 13 µM; for `O=C(O)C(=O)/C=C(\O)c1cccc(Oc2ccccc2)c1`, 19 µM. The compound `Cn1cc(/C(O)=C/C(=O)C(=O)O)cc1Cc1cccc(F)c1` registered an IC50 of 21 µM. In turn, `O=C(O)C(=O)/C=C(\O)c1cccc(OCc2cccc(Oc3ccccc3)c2)c1` registered an IC50 of 50 µM.

Compound `Cc1ccc(/C(O)=C/C(=O)C(=O)O)o1` came in with an IC50 of 58 µM. In turn, `O=C(O)C(=O)/C=C(\O)c1ccccc1Cc1ccc(F)cc1` registered an IC50 of 8.3 µM. With `O=C(O)C(=O)/C=C(\O)c1ccc(Cc2cccc(F)c2)s1`, the IC50 came out at 74 µM. `N#CCCCOc1ccccc1/C(O)=C/C(=O)C(=O)O` registered an IC50 of 0.38 µM. For `COc1cccc(/C(O)=C/C(=O)C(=O)O)c1` the value was 40 µM; for `O=C(O)C(=O)/C=C(\O)c1ccsc1`, 4 µM; for `N#Cc1cccc(Cn2ccc(/C(O)=C/C(=O)C(=O)O)c2)c1`, 4.6 µM. In the case of `O=C(O)C(=O)/C=C(\O)c1ccc(Cc2ccccc2)s1`, the IC50 came to 68 µM.

Compound `N#CCCCOc1ccc(O)cc1/C(O)=C/C(=O)C(=O)O` showed an IC50 of 0.11 µM.

The compound `O=C(O)C(=O)/C=C(\O)C12C[C@H]3C[C@@H](C1)C[C@@H](C2)C3` returned an IC50 of 6.7 µM. For `O=C(O)C(=O)/C=C(\O)c1cccn1Cc1c(F)cccc1F`, the 50% inhibitory concentration (IC50) is 7.4 µM. `O=C(O)C(=O)/C=C(\O)c1ccc(N2CCCCC2)s1` displayed an IC50 of 8.2 µM. On to `O=C(O)C(=O)/C=C(\O)c1cnc2cc(Cl)ccc2c1O`, for which the half-inhibitory concentration (IC50) was found to be 26 µM.

For `N#Cc1ccccc1Cn1cccc1/C(O)=C/C(=O)C(=O)O`, the IC50 turned out to be 6.3 µM.

For `Cc1cc(C)c(/C(O)=C/C(=O)C(=O)O)s1`, the half-maximal inhibitory concentration (IC50) worked out at 8.2 µM. On to `O=C(O)C(=O)/C=C(O)/C=C/c1cccn1Cc1cccc(F)c1`, for which the IC50 was determined as 18 µM. With `O=C(O)C(=O)/C=C(\O)c1cccc(-c2ccccc2)c1`, the IC50 was found to be 28 µM. `Cc1sc(-c2ccccc2)cc1/C(O)=C/C(=O)C(=O)O` had an IC50 of 167 µM. `Cc1cc(/C(O)=C/C(=O)C(=O)O)c(C)o1` came in with an IC50 of 14 µM. Turning to `CCCCS(=O)(=O)N1CCCC(Cc2ccc(Cl)cc2)(/C(O)=C/C(=O)C(=O)O)C1` (stereo unspecified), the IC50 was determined as 81.4 µM. Consider `O=C(O)C(=O)/C=C(\O)c1ccc(Cc2cccc(Cl)c2)s1`, for which the half-inhibitory concentration (IC50) was found to be 82 µM. For `Cc1coc(C)c1/C(O)=C/C(=O)C(=O)O`, the IC50 amounted to 48 µM. As to `COc1ccc(Cn2cccc2/C=C/C(O)=C/C(=O)C(=O)O)cc1`, the half-maximal inhibitory concentration (IC50) is 16 µM. For the compound `N#Cc1cccc(Cl)c1COc1cc(O)cc(/C(O)=C/C(=O)C(=O)O)c1`, the IC50 worked out at 0.1 µM. The compound `O=C(O)C(=O)/C=C(\O)c1cccc(NS(=O)(=O)c2cc(Cl)c(Cl)cc2Cl)c1` had an IC50 of 0.049 µM. `O=C(O)C(=O)/C=C(\O)c1cccc(NS(=O)(=O)c2cc(Cl)cc(Cl)c2)c1` came in with an IC50 of 0.14 µM.

Turning to `O=C(O)C(=O)/C=C(\O)c1cc2c(s1)-c1cc(F)ccc1OC2`, the concentration for half-maximal inhibition (IC50) is 27 µM. As to `Cn1cc(C(=O)c2ccc(F)cc2)cc1/C=C/C(O)=C/C(=O)C(=O)O`, the IC50 turned out to be 16 µM. `O=C(O)C(=O)/C=C(\O)c1ccco1` returned a concentration for half-maximal inhibition (IC50) of 50 µM. The compound `O=C(O)C(=O)/C=C(\O)c1ccsc1Cc1ccc(F)cc1` gave an IC50 of 18 µM.

In turn, `O=C(O)C(=O)/C=C(\O)c1cccn1Cc1ccc(O)cc1` gave an IC50 of 13 µM. For `O=C(O)C(=O)/C=C(\O)c1ccc(-c2ccc(F)c(Cl)c2)o1` the value was 41 µM; for `O=C(O)C(=O)/C=C(\O)c1ccccc1OCc1ccccc1`, 44 µM; for `O=C(O)C(=O)/C=C(\O)c1cccn1Cc1cccc(F)c1`, 30 µM. As to `O=C(O)C(=O)/C=C(\O)c1cc(I)cn1Cc1ccc(F)cc1`, the IC50 came to 18 µM.

`O=C(O)C(=O)/C=C(\O)c1cccc(N2CCCC2)c1` had an IC50 of 84 µM. As to `O=C(O)C(=O)/C=C(\O)c1sccc1Cc1cccc(F)c1`, the IC50 was 9.9 µM. `O=C(O)C(=O)/C=C(\O)c1cccc(OCc2cccc3ccccc23)c1`: the IC50 stood at 0.67 µM.

In the case of `N#CCCCCn1cccc1/C(O)=C/C(=O)C(=O)O`, the IC50 is 13 µM. `Cc1cccc(/C(O)=C/C(=O)C(=O)O)c1` gave an IC50 of 12 µM.

The compound `O=C(O)C(=O)/C=C(\O)c1ccsc1Sc1cccc(Cl)c1` had an IC50 of 7.5 µM. The compound `COc1cccc(Cn2cccc2/C(O)=C/C(=O)C(=O)O)c1` registered an IC50 of 7.6 µM.

As for `O=C(O)C(=O)/C=C(\O)c1cccc(NCc2ccccc2)c1`, the IC50 is 17 µM. For `O=C(O)C(=O)/C=C(\O)c1cccn1Cc1ccccc1` the value was 29 µM; for `Cc1ccc(/C(O)=C/C(=O)C(=O)O)c(C)c1`, 2 µM; for `O=C(O)C(=O)/C=C(\O)c1cccc(OCc2ccsc2C(=O)O)c1`, 0.95 µM. On to `O=C(O)C(=O)/C=C(O)/C=C/c1c[nH]c2ccc(Cl)cc12`, for which the 50% inhibitory concentration (IC50) was determined as 18 µM. For `N#Cc1cc(Cl)c(Cl)cc1COc1cccc(/C(O)=C/C(=O)C(=O)O)c1` the value was 0.056 µM. For `O=C(O)C(=O)/C=C(\O)c1ccsc1Cc1cccc(F)c1` the value was 80 µM; for `O=C(O)C(=O)/C=C(\O)c1cccn1Cc1ccccc1Cl`, 24 µM; for `O=C(O)C(=O)/C=C(\O)c1cccc(Cc2cc(Br)cc(Br)c2)c1`, 32 µM. Compound `O=C(O)C(=O)/C=C(\O)c1cccc(OCc2ccc(-c3ccccc3)cc2)c1` came in with an IC50 of 50 µM. Take `O=C(O)C(=O)/C=C(\O)c1cccn1Cc1ccc(F)cc1`: the IC50 is 93 µM. Consider `O=C(O)C(=O)/C=C(\O)c1cc(O)cc(OCc2ccccc2)c1`, for which the 50% inhibitory concentration (IC50) was 1.4 µM. Consider `Cc1ccccc1Cn1cccc1/C=C/C(O)=C/C(=O)C(=O)O`, for which the half-maximal inhibitory concentration (IC50) worked out at 18 µM. For the compound `Cc1ccc(Cn2cccc2/C=C/C(O)=C/C(=O)C(=O)O)cc1`, the IC50 is 28 µM.
